{"data": "Assay results of several laboratories", "cell line": "Vero", "read-out": "cell growth or viability"}
{"Compound": "Cc1cccc(NCc2ccc(Oc3ccccn3)cc2)c1", "assay": "MTT", "setting": "72 h", "CC50": "> 300 µM"}
{"Compound": "O=C(Nc1ccc([N+](=O)[O-])cc1F)c1cc(Cl)ccc1O", "assay": "MTT", "setting": "72 h", "CC50": "5 µg/mL"}
{"Compound": "CCOC(=O)C1=C(C)N2NC(c3ccccc3O)N(C(Cc3c[nH]c4ccccc34)C(=O)O)C2=NC1c1ccc(Cl)cc1 (stereo not drawn)", "assay": "MTT", "setting": "72 h", "CC50": "250 µg/mL"}
{"Compound": "COc1ccc(CN2C(=O)c3ccccc3C2CB2OC(C)(C)C(C)(C)O2)cc1 (stereo not drawn)", "CC50": "2.3 µM"}
{"Compound": "Brc1cccc(NCc2ccc(Oc3ccccn3)cc2)c1", "assay": "MTT", "setting": "72 h", "CC50": "> 300 µM"}
{"Compound": "COC(=O)N[C@H](C(=O)N1C[C@H](N=[N+]=[N-])C[C@H]1c1ncc(-c2ccc(-c3ccc(-c4cnc([C@@H]5C[C@@H](N=[N+]=[N-])CN5C(=O)[C@@H](NC(=O)OC)C(C)C)[nH]4)cc3)cc2)[nH]1)C(C)C", "CC50": "> 100 µM"}
{"Compound": "COC(=O)N[C@@H](C[S+]([O-])Cc1ccccc1)C(=O)N1CCC[C@H]1c1ncc(-c2ccc(-c3ccc(-c4cnc([C@@H]5CCCN5C(=O)[C@@H](NC(=O)OC)C(C)C)[nH]4)cc3)cc2)[nH]1 (stereo partly drawn)", "CC50": "4 µM"}
{"Compound": "CC(C)(CO)C(=O)SCCOP(=O)(NCc1ccccc1)OC[C@H]1O[C@@H](n2cnc3c(=O)[nH]c(N)nc32)[C@](C)(O)[C@@H]1O (mixture of isomers)", "CC50": "> 100 µM"}
{"Compound": "O=C(Nc1ccc(Br)c(C(F)(F)F)c1)c1cc(Cl)ccc1O", "assay": "MTT", "setting": "72 h", "CC50": "5 µg/mL"}
{"Compound": "COc1ccc(NCc2ccc(Oc3ccccn3)cc2)cc1", "assay": "MTT", "setting": "72 h", "CC50": "> 300 µM"}
{"Compound": "O=C(Nc1ccc(Br)c(C(F)(F)F)c1)c1ccccc1O", "assay": "MTT", "setting": "72 h", "CC50": "< 5 µg/mL"}
{"Compound": "CC1(C)OB(CC2c3ccccc3C(=O)N2C2CCCCC2)OC1(C)C (stereo not drawn)", "CC50": "175 µM"}
{"Compound": "Clc1cccc(NCc2ccc(Oc3ccccn3)cc2)c1", "assay": "MTT", "setting": "72 h", "CC50": "> 300 µM"}
{"Compound": "O=C(Nc1ccc(Cl)cc1)c1cc(Cl)ccc1O", "assay": "MTT", "setting": "72 h", "CC50": "20 µg/mL"}
{"Compound": "NC(=O)c1ncn([C@@H]2O[C@H](CO)[C@@H](O)[C@H]2O)n1", "assay": "MTT", "setting": "72 h", "CC50": "> 200 µM"}
{"Compound": "O=C(Nc1ccc(F)c(F)c1)c1cc(Cl)ccc1O", "assay": "MTT", "setting": "72 h", "CC50": "< 5 µg/mL"}
{"Compound": "c1ccc(NCc2ccc(Oc3ccccn3)cc2)cc1", "assay": "MTT", "setting": "72 h", "CC50": "> 300 µM"}
{"Compound": "CC(C(=O)O)N1c2nc(-c3ccc(Cl)cc3)c(C#N)c(=O)n2NC1c1ccccc1O (stereo not drawn)", "assay": "MTT", "setting": "72 h", "CC50": "500 µg/mL"}
{"Compound": "O=C(Nc1cccc(C(F)(F)F)c1)c1cc(Cl)ccc1O", "assay": "MTT", "setting": "72 h", "CC50": "< 5 µg/mL"}
{"Compound": "Cc1ccccc1NCc1ccc(Oc2ccccn2)cc1", "assay": "MTT", "setting": "72 h", "CC50": "> 300 µM"}
{"Compound": "CC(=O)C1=C(C)N2NC(C)(c3ccccc3O)N(C(Cc3c[nH]c4ccccc34)C(=O)O)C2=NC1c1ccc(Cl)cc1 (stereo not drawn)", "assay": "MTT", "setting": "72 h", "CC50": "500 µg/mL"}
